Screening results as filed in PubChem BioAssay.
In the library only some 2.3% were active in any assay of this set; here they are far more common.
CHT block: human CHT choline transport inhibition. CHT-expressing cells, membrane potential dye, choline response; stronger effect = lower value. AID 488975. Q9GZV3. actives 0.86% (n = 310,000). B-score at 10 µM;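 active = B-score over 3 SD under the library average, and starting fluorescence ratio not unusually high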;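 note: choline stimulus applied at its EC90 after an EC20 pre-addition; B-score computed on integrated fluorescence ratio after choline addition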
CHT PAM: allosteric activators of human choline transporter CHT. actives 0.49% (n = 310,000). CHT-expressing cells, membrane potential dye, choline EC20; stronger effect = higher value; LV-AA mutant CHT in HEK293 cells. AID 488977. B-score at 10 µM. Q9GZV3;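 active = initial fluorescence not abnormally high and integrated response B-score, plate-corrected, over 3 SD above library mean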
NR2E3 ag-1: activates human photoreceptor nuclear receptor NR2E3. Q9Y5X4. GST-NR2E3/biotin-RetCOR TR-FRET, 1536-well. inhibition of corepressor binding, % at 4.78 µM. actives 0.12% (n = 320,000). AID 2300;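 active = percent inhibition above the cutoff of mean plus 3 SD of all tested compounds, set per screening campaign, cut at about 20% in these data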;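 note: 0% = DMSO wells and 100% = biotin wells as full block of FRET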
Target sequence (Q9Y5X4 whole entry, looked up): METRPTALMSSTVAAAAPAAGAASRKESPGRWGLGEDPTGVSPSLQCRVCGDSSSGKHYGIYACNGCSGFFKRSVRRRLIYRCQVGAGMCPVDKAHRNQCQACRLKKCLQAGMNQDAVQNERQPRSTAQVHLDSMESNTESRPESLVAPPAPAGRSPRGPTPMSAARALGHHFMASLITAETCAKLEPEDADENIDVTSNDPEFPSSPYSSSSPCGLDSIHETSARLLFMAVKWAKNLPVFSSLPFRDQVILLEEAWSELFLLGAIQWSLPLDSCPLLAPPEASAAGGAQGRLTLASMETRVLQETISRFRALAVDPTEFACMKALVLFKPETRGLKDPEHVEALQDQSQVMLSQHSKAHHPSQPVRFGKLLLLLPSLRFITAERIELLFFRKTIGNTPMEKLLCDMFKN
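Test system – NR2E3–RetCOR corepressor complex · Quantity – NR2E3 fusion 1.35 nM · Buffer or medium – Tris pH 7.5 · Incubation – Compound–protein incubation for 5 h at 4 °C · Technique – TR-FRET, Eu(K)-anti-GST donor, streptavidin-D2 acceptor, ex 340, em 617/671 nm · Evaluation – percent inhibition of 671/617 nm emission ratio versus biotin and DMSO controls · Plate – 1536-well format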
GalR3 antagonist: blocks the human galanin receptor 3. O60755. HEK293 GalR3-CNG cAMP membrane potential fluorescence; galR3 body fused to GalR1 C-terminus. actives 0.44% (n = 360,000). AID 651719. inhibition, % at 3 µM;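 active = inhibition above the screen-wide average plus 3 SD, cut at about 13% in these data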;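 note: forskolin and galanin both at EC90 stimulate the cells; cAMP rise reported by CNG channel membrane potential dye signal; 0% = forskolin plus galanin with DMSO and 100% = forskolin alone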
COUP-TFII inh: inhibitors of human COUP-TFII (NR2F2). AID 686940. HEK293T NGFI-A luciferase reporter, luminescence. P24468. actives 0.7% (n = 370,000). inhibition, % at 8.6 µM;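 active = inhibition above a per-plate cutoff, mean inhibition of test wells between control levels plus 3 SD, cut at about 38% in these data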;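 note: cells cotransfected with COUP-TFII expression vector driving the NGFI-A reporter; 0% = median of COUP-TF2 test wells and 100% = reporter-only cells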
Target sequence (P24468 whole entry, looked up): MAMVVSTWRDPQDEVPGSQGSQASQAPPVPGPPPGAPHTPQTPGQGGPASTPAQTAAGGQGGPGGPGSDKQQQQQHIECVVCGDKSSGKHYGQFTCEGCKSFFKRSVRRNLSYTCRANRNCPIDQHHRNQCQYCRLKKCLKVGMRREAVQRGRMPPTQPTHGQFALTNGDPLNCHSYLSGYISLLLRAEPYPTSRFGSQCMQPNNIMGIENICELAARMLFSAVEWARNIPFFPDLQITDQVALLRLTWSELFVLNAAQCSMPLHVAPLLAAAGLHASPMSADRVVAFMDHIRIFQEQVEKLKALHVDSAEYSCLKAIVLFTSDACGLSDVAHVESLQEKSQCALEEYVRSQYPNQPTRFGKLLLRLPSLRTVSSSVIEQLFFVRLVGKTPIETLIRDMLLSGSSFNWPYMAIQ
NR2E3 ag-2: activates human NR2E3 receptor | Q9Y5X4 | CHO-S Gal4-NCOR/VP16-NR2E3 two-hybrid, luciferase | inhibition of corepressor binding, % at 3.98 µM | actives 0.35% (n = 360,000) | AID 602229;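 active = inhibition above the mean of all tested compounds plus 3 SD, cut at about 70% in these data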;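 note: 0% = DMSO with NR2E3 transfected cells and 100% = cells lacking NR2E3 construct; higher means lower luciferase signal from less NR2E3 corepressor binding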
NR2E3 ag confirm-1: NR2E3 (human) agonism, confirmation. cell-free NR2E3 corepressor release, TR-FRET, 5 h. shares compounds with NR2E3 ag-1. actives 39% (n = 360). AID 2379. activation (reported as inhibition), % at 3.98 µM; in the data active = activation above about 20%
PPARg-NCOR2 ag: counter-screen for NR2E3 agonists: human PPARgamma-NCOR2 interaction agonists; AID 504787; inhibition, % at 3.98 µM; actives 45% (n = 360); TR-FRET PPARg-NCOR2 coregulator interaction, biochemical; shares compounds with NR2E3 ag-1; in the data active = inhibition above about 20%;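 note: 0% = DMSO vehicle and 100% = wells without protein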
CHT inh conf: confirmation of human choline transporter CHT inhibitors | CHT activity remaining % of control (stronger effect = lower value), % at 10 µM | actives 70% (n = 2,400) | shares compounds with CHT block | CHT-expressing cells, choline membrane potential dye; LV-to-AA substituted CHT, HEK293 cells;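 active = choline transporter activity left, mean of duplicates at 10 µM, below buffer-only control mean minus 3 SD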;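 note: depolarization triggered by choline at its EC90 following an EC20 pre-addition; 0% = hemicholinium-3 full block and 100% = buffer-only control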
HEK293 MPD ctr: counter-screen for CHT inhibitors: effect in parental HEK293 cells; membrane potential dye, choline response; active = decrease or increase beyond buffer ±3SD; shares compounds with CHT block; actives 4% (n = 2,400); membrane potential ratio readout (active if shifted either direction beyond buffer ±3SD; no single direction) at 10 µM;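 note: parental cells lack the transporter so any hit is non-specific; ratio is peak minus trough fluorescence over baseline after EC90 choline challenge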
CHT act confirm: confirmation of human choline transporter (CHT) activators. shares compounds with CHT PAM. CHT-expressing cells, membrane potential dye fluorescence (FDSS); % of choline EC20–EC90 response window; HEK293 expressing CHT LV-AA mutant; choline added at its EC20. activation, % at 10 µM. actives 91% (n = 2,500). AID 504833;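 active = primary screen active, with duplicate mean activation above negative control mean plus 3 SD, cut at about 11% in these data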
HEK293 MP dye: CHT activator counter-screen hit in parental HEK293 cells. shares compounds with CHT PAM. ratio readout change at 10 µM, hits read low. actives 62% (n = 2,500). membrane potential dye fluorescence (FDSS); measured after EC20 choline addition;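 active = duplicate-averaged ratio beyond 3 SD from buffer wells, up or down, though filed actives are nearly all decreases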
NR2E3 ag confirm-2: NR2E3 agonism confirmed in two-hybrid assay; shares compounds with NR2E3 ag-2; CHO-S mammalian two-hybrid NR2E3-NCOR, luciferase luminescence; inhibition, % at 3.98 µM; actives 51% (n = 2,300); AID 624378;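 active = average inhibition above a cutoff equal to the mean inhibition of all tested compounds plus one SD, cut at about 70% in these data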;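 note: 0% = DMSO in NR2E3 cells and 100% = DMSO in cells lacking NR2E3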
VP16 counter: GAL4-VP16 reporter inhibition in NR2E3 agonist counterscreen; CHO-S GAL4-VP16 luciferase reporter, luminescence; shares compounds with NR2E3 ag-2; inhibition, % at 3.98 µM; actives 29% (n = 2,300); AID 624379;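 active = mean inhibition above a cutoff equal to the average over all tested compounds plus one standard deviation, cut at about 70% in these data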;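 note: luciferase from a UAS reporter driven by GAL4-VP16 transactivation; 0% = DMSO with VP16-transfected cells and 100% = DMSO with cells lacking VP16; higher means less reporter light so more repression of VP16 activity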
VP16 Luc counter: inhibits VP16 reporter, flagging COUP-TFII antagonist hits; HEK293 Gal4-VP16 luciferase reporter, luminescence; actives 25% (n = 2,500); shares compounds with COUP-TFII inh; inhibition, % at 8.5 µM; in the data active = inhibition above about 13%
NR2F2 inh conf: confirmation of human COUP-TFII (NR2F2) inhibitors. shares compounds with COUP-TFII inh. HEK293 NGFI-A luciferase reporter, luminescence. inhibition, % at 8.5 µM. actives 45% (n = 2,500);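 active = mean inhibition over three repeats above a set limit taken from the earlier primary screen, cut at about 38% in these data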;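 note: 100% = cells given the luciferase reporter alone without the COUP-TF2 vector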
* marks the source's active call; other numbers are inactive results; i = inactive; / = no result shown.

SMILES | CHT block | CHT PAM | NR2E3 ag-1 | GalR3 antagonist | COUP-TFII inh | NR2E3 ag-2 | CHT inh conf | HEK293 MPD ctr | others
Cc1ccc(C(C)C)c(OCCOCCN2CCNCC2)c1 | -6.91* | i | -1.2 | -4.7 | 19.9 | -12.3 | 21.7%* | i
COc1ccc2c(c1)c(C(=O)CNc1nc(C)cs1)c(C)n2C | -4.98* | i | -6.0 | -0.6 | -6.0 | 1.9 | 38.2%* | 2.71*
O=C(NCc1cccs1)O[C@H]1CC[C@@]23CCCN2C(=O)CCC[C@H]3C1 | / | / | / | / | -6.5 | / | / | /
Cn1nc(-c2ccccn2)nc2c(=O)n(C)c(=O)nc1-2 | i | i | 41.5* | -10.7 | 53.7* | 106.7* | / | / | NR2E3 ag confirm-1=33.3*;PPARg-NCOR2 ag=57.3*;NR2E3 ag confirm-2=62.7;VP16 counter=63.6;VP16 Luc counter=30.3*;NR2F2 inh conf=33.0
Cc1cc(N2C(=O)C(O)=C(C(=O)c3cc4ccccc4o3)C2c2ccc(Cl)cc2)no1 (stereo not given) | i | i | 28.9* | -8.0 | -17.7 | 50.6 | / | / | NR2E3 ag confirm-1=35.0*;PPARg-NCOR2 ag=38.9*;NR2E3 ag confirm-2=87.6*;VP16 counter=58.6
O=C1CC(c2ccc3c(c2)OCO3)N=C2N(Cc3ccc4c(c3)OCO4)C/C(=C/c3ccccc3)N12 (stereo not given) | / | / | / | / | 3.0 | / | / | /
Cc1cccc(CNC(=S)OC2CCC23CCC(c2ccccc2)CC3)c1 (stereo not given) | / | / | / | / | -8.6 | / | / | /
Cc1ccc2sc(N3CCN(C(=O)C4=COCCO4)CC3)nc2c1C | i | i | -0.7 | -1.9 | -18.0 | 59.0 | / | / | NR2E3 ag confirm-2=60.5;VP16 counter=38.0
O=C(CSc1cccc[n+]1[O-])CSc1cccc[n+]1[O-] | i | i | -0.3 | -0.9 | -8.9 | 68.8 | / | / | NR2E3 ag confirm-2=-4.3;VP16 counter=-7.6
COc1cc2ncnc(NCc3ccccc3C)c2cc1OC | i | i | 1.5 | 3.5 | 12.2 | -3.6 | / | /
CCc1cc(-c2nc(N)ncc2-c2csc(C)n2)c(O)cc1OC | -7.79* | i | 2.4 | -5.2 | -13.9 | 8.5 | i | i
CC[C@H](CCCCCC#N)CCC(=O)N(c1ccccc1)c1ccccc1 | / | / | / | / | 22.4 | / | / | /
CCOc1cccc(C2C(C(=O)c3ccco3)=C(O)C(=O)N2Cc2ccncc2)c1 (stereo not given) | i | i | 0.5 | -0.6 | 2.2 | -21.4 | / | /
COc1ccc(OC)c(C2C(C(=O)c3cc4ccccc4o3)=C(O)C(=O)N2c2cc(C)on2)c1 (stereo not given) | i | i | 24.0* | -1.8 | 2.9 | -28.0 | / | / | NR2E3 ag confirm-1=17.2;PPARg-NCOR2 ag=11.2;CHT act confirm=10.6*;HEK293 MP dye=i
c1ccc(-c2nnc(-c3ccccn3)nc2NC2CCCCC2)cc1 | i | i | -2.6 | -8.2 | -2.3 | 54.6 | / | / | CHT act confirm=-4.3;HEK293 MP dye=i;NR2E3 ag confirm-2=60.1;VP16 counter=17.2
CN(C)c1ccc(/C=C2\CCC/C(=C\c3ccccc3)C2=O)cc1 | i | i | -3.5 | 2.0 | 2.9 | -45.9 | / | /
COc1ccc(C[C@H]2CN3C(=NC[C@@H]3C)N2CCNC(=O)CCC2CCCCC2)cc1 | i | i | 3.0 | 2.0 | -1.0 | 14.9 | / | / | CHT act confirm=3.9;HEK293 MP dye=i
c1ccc(CCN2CCN(c3ncnc4c3cnn4-c3ccccc3)CC2)cc1 | -5.34* | i | -3.1 | 0.4 | 23.6 | -22.2 | 34.1%* | i
CCCCn1c(SCC(N)=O)nc2ccc(N3CCOCC3)cc2c1=O | i | i | -0.7 | -5.0 | 5.9 | -17.5 | / | /
CCCCn1c(SCC(=O)Nc2cccc(OC)c2)nc2ccc(N3CCOCC3)cc2c1=O | -5.97* | i | -0.8 | -2.6 | 4.1 | -26.9 | 62.2%* | i
CN(Cc1ccccc1)C(=S)Nc1ccc2nc3n(c(=O)c2c1)CCCCC3 | -6.96* | i | -0.7 | -4.0 | 2.5 | 1.0 | i | i
C=CCNc1nc2ccccc2nc1NS(=O)(=O)c1ccc(Br)cc1 | -5.11* | i | -5.0 | -8.8 | 11.4 | 55.2 | 68.9%* | i
O=C(NCC(c1ccccc1)c1ccccc1)[C@H](Cc1ccccc1)NC1(C(=O)NC2CCCCC2)CCOCC1 | / | / | / | / | 26.8 | / | / | /
CCNc1c(NC(C)=O)c(=O)oc2ccccc12 | i | i | 4.2 | -4.5 | -1.6 | -12.0 | / | / | CHT act confirm=1.1;HEK293 MP dye=i
CCOC(=O)C1=C(C)N=c2s/c(=C/c3cccc([N+](=O)[O-])c3O)c(=O)n2C1c1cc(OC)c(OC)c(OC)c1 (stereo not given) | -9.83* | i | -0.8 | -8.2 | -9.8 | 5.7 | 28.4%* | i
